Results on seven molecules are retold here after publication PMC3447998 (Biochemistry, 2012).

In assay [1] the target is T1, recombinant human NRMT (Homo sapiens, UniProt Q9BV86).
T1 sequence (Q9BV86 1-223): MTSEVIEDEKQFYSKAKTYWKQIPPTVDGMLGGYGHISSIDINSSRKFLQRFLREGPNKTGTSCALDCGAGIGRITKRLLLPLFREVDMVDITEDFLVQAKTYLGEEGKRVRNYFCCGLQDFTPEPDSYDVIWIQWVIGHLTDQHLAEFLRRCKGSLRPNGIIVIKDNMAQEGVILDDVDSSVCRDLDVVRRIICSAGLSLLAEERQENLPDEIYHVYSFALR
In words: Isothermal titration calorimetry. The format is binding. The conditions noted are these: 25°C, pH 8.0; for binding to recombinant human NRMT (in words): 10 residue RCC1 N-terminal peptides. The essentials:
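Recombinant NRMT was dialyzed overnight at 4°C against 50 mM Tris, 50 mM potassium acetate, pH 8.0. Ten-residue RCC1 N-terminal peptides, unmodified or N-methylated, were dissolved in the same buffer. At 25°C, 100 µM enzyme was titrated with 800–1000 µM peptide, and binding curves were fitted.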
(In ITC the heat of successive injections is recorded.)

Assay [2] has as its system recombinant NRMT (SPK-RCC1 substrate). In words: In vitro product inhibition assay, SPK-RCC1 substrate. The format is biochemical. Conditions: increasing concentrations of product peptide; n=2. Put shortly: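 Recombinant NRMT methylated RCC1 protein substrates bearing SPK or PPK N-termini in vitro. Increasing concentrations of N-trimethylated SPK or N-dimethylated PPK RCC1 product peptides were present. The read-out was N-terminal methylation of the substrate protein, normalized to the lowest product-peptide condition.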

The subject of assay [3] is N-terminus of protein. The conditions noted are these: yeast and mammals; ref [24],[25]; cited from earlier work.
The test system of assay [4] is endogenous NRMT (293LT cells). In words: Co-precipitation of endogenous NRMT with FLAG-tagged substrate proteins. It counts as binding. Conditions: C-terminally FLAG-tagged protein expressed in 293LT cells. Put shortly:
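C-terminally FLAG-tagged RCC1 or VRK2 expressed in 293LT cells, immunoprecipitated with anti-FLAG, and run on 10% polyacrylamide gel with Coomassie staining. On-bead material washed 3× with 100 mM ammonium bicarbonate (pH 8.0), then reduced, carbamidomethylated and digested with endoproteinase Glu-C (enzyme:protein 1:20). Peptides acidified to pH 3.5 and analysed by nano-LC-MS on C18 capillary columns.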

Entries after “also recorded” stand apart in the source; their conditions may differ. Where a SMILES comes first, the peptide text is derived from it. Where no end group is shown, it is not given here. The star is where a group is joined. X2 = C[N+](C)(C)[C@@H](CO)C(=O)*; X1 = C[N+]1(C)CCC[C@H]1C(=O)*

With `CC[C@H](C)[C@H](NC(=O)[C@H](CCCNC(=N)N)NC(=O)[C@H](CCCCN)NC(=O)[C@@H]1CCCN1C(=O)[C@@H]1CCC[N+]1(C)C)C(=O)N[C@@H](C)C(=O)N[C@@H](CCCCN)C(=O)N[C@@H](CCCNC(=N)N)C(=O)N[C@@H](CCCNC(=N)N)C(=O)N[C@@H](CO)C(=O)O` [me2PPKRIAKRRS] (X1-PKRIAKRRS-OH; C-terminus assumed), the “binding to recombinant human NRMT (in words)” value (from here on “binding”) in assay [1] is given as “bound to recombinant human NRMT with high affinity”. Moreover, the “concentration of efficient inhibition of N-terminal methylation of SPK-RCC1” value in assay [2] turned out to be 1.3 µM. The matching figures for `CC[C@H](C)[C@H](NC(=O)[C@H](CCCNC(=N)N)NC(=O)[C@H](CCCCN)NC(=O)[C@@H]1CCCN1C(=O)[C@H](CO)[N+](C)(C)C)C(=O)N[C@@H](C)C(=O)N[C@@H](CCCCN)C(=O)N[C@@H](CCCNC(=N)N)C(=O)N[C@@H](CCCNC(=N)N)C(=O)N[C@@H](CO)C(=O)O` [me3SPKRIAKRRS] (X2-PKRIAKRRS-OH; C-terminus assumed): “bound to recombinant human NRMT with high affinity” and 1.3 µM. By Kd is commonly meant the free concentration of one partner at which half of the binding sites on the other are occupied at equilibrium, for simple one-to-one binding. For the molecule PPKRIAKRRS [PPKRIAKRRS], the Kd in assay [1] (Kd, bi-phasic titration curve, second phase) stood at 136 nM. Regarding PPQRIAKRRS, the “binding” value in assay [1] is recorded as “very low affinity binding (in mM range, data not shown)”. For the molecule PWP1: protein with MNR-N-terminus, the “N-terminal acetylation reported (in words)” value in assay [3] is recorded as “reported to be N-terminally acetylated”. Consider SPQRIAKRRS, for which the “binding” value in assay [1] was “very low affinity binding (in mM range, data not shown)”. For “VRK2-FLAG: FLAG-tagged VRK2, possesses a P-P-K motif”, the “capture / co-precipitation of endogenous NRMT (in words)” value in assay [4] was “efficiently captured endogenous NRMT”; in assay [4] (listed as VRK2), “captured more NRMT than the RCC1; also recorded: NRMT is co-precipitated”.
